This is an account of results in ChEMBL document CHEMBL1137675, “Convenient one-pot synthesis of novel 2-substituted benzimidazoles, tetrahydrobenzimidazoles and imidazoles and evaluation of their in vitro antibacterial and antifungal activities” (2009).

One assay has as its system Salmonella typhimurium. As to the kind of experiment: Antibacterial activity against Salmonella Typhimurium MTCC 98 at 37 degC after 24 hrs by filter paper disk method. In kind it is functional, Salmonella enterica subsp. enterica serovar Typhimurium. Particulars: for MIC: Salmonella enterica, MTCC 98, 24 h. A digest of the protocol: (§1)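 Compounds were taken from a 1 mg/ml DMSO stock and serially diluted two-fold over a 300 to 18.75 range, then loaded onto sterile 8 mm paper discs. Bacteria were grown overnight in nutrient broth at 37 °C, pelleted, and resuspended in sterile NSS to 10⁵ cfu/ml. About 0.1 ml was spread on NA plates. Plates were incubated 24 h at 37 °C with a solvent control disc, and inhibition zone diameter was read in mm.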

In another assay the test system is Penicillium sp. As to the kind of experiment: Antifungal activity against Penicillium sp. at 28 degC after 72 hrs. As to conditions: for MIC: Penicillium sp., 72 h. It counts as functional. A digest of the protocol: (§2)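 Filamentous fungi were kept on SDA at 28 °C. Spores from 7-day cultures were suspended in sterile normal saline to about 10⁵ cfu/ml, and about 0.1 ml was spread on SDA plates. Compounds were serially diluted two-fold in DMSO and impregnated on 8 mm discs, with a solvent control disc on each plate. Plates were held at 28 °C for 72 h or more, and inhibition zone diameter was read in mm.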

Another assay concerns Aspergillus niger. Description: Antifungal activity against Aspergillus niger at 28 degC after 72 hrs. In kind it is functional. Particulars: for MIC: Aspergillus niger, 72 h. The method in brief: as §2
The test system of a further assay is Trichoderma viride. Description: Antifungal activity against Trichoderma viride at 28 degC after 72 hrs. As to conditions: for MIC: Trichoderma viride, 72 h. It counts as functional. A digest of the protocol: as §2
In another assay the test system is Bacillus subtilis. Description: Antibacterial activity against Bacillus subtilis ATCC 6051 at 37 degC after 24 hrs by filter paper disk method. It counts as functional. As to conditions: for MIC: Bacillus subtilis, ATCC 6051, 24 h. A digest of the protocol:
as §1

Another assay deals with Helminthosporium. As to the kind of experiment: Antifungal activity against Helminthosporium oryzae 2537 ICAR at 28 degC after 72 hrs. As to conditions: for MIC: Helminthosporium, 72 h. In kind it is functional. The method in brief: as §2
In a further assay the test system is Staphylococcus aureus. As to the kind of experiment: Antibacterial activity against Staphylococcus aureus MSSA 22 at 37 degC after 24 hrs by filter paper disk method. In kind it is functional. Particulars: for MIC: Staphylococcus aureus, MSSA 22, 24 h. A digest of the protocol:
as §1

The test system of another assay is Escherichia coli. As to the kind of experiment: Antibacterial activity against Escherichia coli K-12 at 37 degC after 24 hrs by filter paper disk method. In kind it is functional. As to conditions: for MIC: Escherichia coli, K-12, 24 h. The method in brief:
as §1

The test system of another assay is Candida albicans. Description: Antifungal activity against Candida albicans IOA-109 at 37 degC after 18 to 48 hrs. It counts as functional. Particulars: for MIC: Candida albicans, IOA-109.

SMILES strings stand for the structures. ≈ marks a conversion by molar mass, not a printed value.

Broadly, the MIC is the lowest concentration that inhibits growth of the organism. The low end stands for a more susceptible organism, the high end for a less susceptible organism. As to `CCCCC/C=C\CC[C@H](O)CCCCCCCc1nc2cc(Cl)ccc2[nH]1`, the “diameter of the inhibition zone (DIZ)” value came out at 17 mm with Salmonella typhimurium; 19 mm in the assay on Penicillium sp.; 14 mm in the assay with Aspergillus niger; 8 mm in the assay on Trichoderma viride; 20 mm in the assay on Bacillus subtilis; 14 mm in the assay with Helminthosporium. Further, the “diameter of the inhibition zone (DIZ)” value with Staphylococcus aureus worked out at 21 mm; in the assay with Escherichia coli, 19 mm; with Candida albicans it was 18 mm. Besides, the MIC came to 37.5 µg/mL (≈ 92.6 µM) against Salmonella typhimurium; 37.5 µg/mL (≈ 92.6 µM) in the assay with Penicillium sp.; 37.5 µg/mL (≈ 92.6 µM) in the assay with Aspergillus niger; 37.5 µg/mL (≈ 92.6 µM) against Trichoderma viride; 75 µg/mL (≈ 185 µM) against Bacillus subtilis; 75 µg/mL (≈ 185 µM) with Helminthosporium. Moreover, the MIC in the assay on Staphylococcus aureus, against Escherichia coli and in the assay with Candida albicans was 37.5 µg/mL (≈ 92.6 µM) throughout.
Turning to `C=CCCCCCCCCc1ncc[nH]1`, the “diameter of the inhibition zone (DIZ)” value in the assay on Salmonella typhimurium is 14 mm; with Penicillium sp., 16 mm; in the assay on Aspergillus niger, 11 mm; in the assay with Trichoderma viride, 6 mm; in the assay on Bacillus subtilis, 22 mm; in the assay on Helminthosporium, 12 mm. Further, the “diameter of the inhibition zone (DIZ)” value with Staphylococcus aureus is given as 16 mm; in the assay on Escherichia coli it was 15 mm; with Candida albicans, 19 mm. Moreover, the MIC against Salmonella typhimurium came out at 74 µg/mL (≈ 359 µM); against Penicillium sp., 150 µg/mL (≈ 727 µM); in the assay on Aspergillus niger, 150 µg/mL (≈ 727 µM); with Trichoderma viride it was 75 µg/mL (≈ 363 µM); against Bacillus subtilis, 37.5 µg/mL (≈ 182 µM); with Helminthosporium, 150 µg/mL (≈ 727 µM). In addition, the MIC in the assay on Staphylococcus aureus was found to be 150 µg/mL (≈ 727 µM); in the assay on Escherichia coli, 150 µg/mL (≈ 727 µM); against Candida albicans, 75 µg/mL (≈ 363 µM).
On to `CCCCCC[C@@H](O)C/C=C\CCCCCCCc1nc2c([nH]1)CCCC2`, for which the “diameter of the inhibition zone (DIZ)” value in the assay with Salmonella typhimurium stood at 12 mm; in the assay with Penicillium sp., 16 mm; in the assay with Aspergillus niger it was 12 mm; with Trichoderma viride, 7 mm; in the assay with Bacillus subtilis it was 19 mm; in the assay on Helminthosporium, 11 mm. In addition, the “diameter of the inhibition zone (DIZ)” value came to 17 mm with Staphylococcus aureus, 15 mm with Escherichia coli and 17 mm in the assay with Candida albicans. The MIC in the assay with Salmonella typhimurium was determined as 75 µg/mL (≈ 200 µM); with Penicillium sp. it was 75 µg/mL (≈ 200 µM); in the assay with Aspergillus niger, 37.5 µg/mL (≈ 100 µM); against Trichoderma viride it was 37.5 µg/mL (≈ 100 µM); in the assay on Bacillus subtilis, 75 µg/mL (≈ 200 µM); with Helminthosporium, 150 µg/mL (≈ 400 µM). In addition, the results for the minimum inhibitory concentration (MIC) with Staphylococcus aureus, with Escherichia coli and against Candida albicans were 75 µg/mL (≈ 200 µM), 150 µg/mL (≈ 400 µM) and 75 µg/mL (≈ 200 µM), respectively.
Consider `CCCCCC[C@@H](O)C/C=C\CCCCCCCc1nc2ccccc2[nH]1`, for which the “diameter of the inhibition zone (DIZ)” value with Salmonella typhimurium was 12 mm; with Penicillium sp., 19 mm; in the assay with Aspergillus niger it was 16 mm; with Trichoderma viride it was 8 mm; in the assay on Bacillus subtilis, 21 mm; in the assay with Helminthosporium, 13 mm. In addition, the “diameter of the inhibition zone (DIZ)” value in the assay on Staphylococcus aureus is 19 mm; in the assay with Escherichia coli, 17 mm; in the assay with Candida albicans it was 19 mm. In addition, the MIC with Salmonella typhimurium was found to be 75 µg/mL (≈ 202 µM); against Penicillium sp., 75 µg/mL (≈ 202 µM); in the assay on Aspergillus niger, 150 µg/mL (≈ 405 µM); in the assay on Trichoderma viride, 75 µg/mL (≈ 202 µM); in the assay on Bacillus subtilis, 75 µg/mL (≈ 202 µM); in the assay on Helminthosporium, 150 µg/mL (≈ 405 µM). Further, the MIC in the assay with Staphylococcus aureus is 150 µg/mL (≈ 405 µM); in the assay with Escherichia coli, 150 µg/mL (≈ 405 µM); against Candida albicans it was 75 µg/mL (≈ 202 µM).
For the compound `CCCCCC[C@@H](O)C/C=C\CCCCCCCc1nc2cc(Cl)ccc2[nH]1`, the “diameter of the inhibition zone (DIZ)” value worked out at 17 mm with Salmonella typhimurium; 19 mm in the assay on Penicillium sp.; 14 mm in the assay on Aspergillus niger; 9 mm with Trichoderma viride; 19 mm in the assay on Bacillus subtilis; 14 mm with Helminthosporium. For the same compound, the “diameter of the inhibition zone (DIZ)” value is on record as 21 mm with Staphylococcus aureus, 18 mm in the assay with Escherichia coli and 18 mm in the assay with Candida albicans. For the same compound, the MIC in the assay on Salmonella typhimurium stood at 37.5 µg/mL (≈ 92.6 µM); in the assay on Penicillium sp. it was 37.5 µg/mL (≈ 92.6 µM); in the assay with Aspergillus niger it was 37.5 µg/mL (≈ 92.6 µM); against Trichoderma viride it was 37.5 µg/mL (≈ 92.6 µM); with Bacillus subtilis, 75 µg/mL (≈ 185 µM); in the assay on Helminthosporium, 75 µg/mL (≈ 185 µM). Further, the MIC worked out at 37.5 µg/mL (≈ 92.6 µM) in the assay with Staphylococcus aureus, 75 µg/mL (≈ 185 µM) against Escherichia coli and 37.5 µg/mL (≈ 92.6 µM) in the assay with Candida albicans.
As for `CCCCCCCC/C=C/CCCCCCCc1nc2cc([N+](=O)[O-])ccc2[nH]1`, the “diameter of the inhibition zone (DIZ)” value in the assay with Salmonella typhimurium was found to be 11 mm; in the assay with Penicillium sp., 18 mm; with Aspergillus niger, 15 mm; in the assay on Trichoderma viride, 8 mm; in the assay with Bacillus subtilis, 20 mm; in the assay with Helminthosporium, 12 mm. The “diameter of the inhibition zone (DIZ)” value was 21 mm in the assay with Staphylococcus aureus, 20 mm in the assay on Escherichia coli and 19 mm with Candida albicans. Besides, the MIC with Salmonella typhimurium is 37.5 µg/mL (≈ 93.8 µM); against Penicillium sp., 37.5 µg/mL (≈ 93.8 µM); in the assay with Aspergillus niger it was 37.5 µg/mL (≈ 93.8 µM); in the assay on Trichoderma viride, 37.5 µg/mL (≈ 93.8 µM); against Bacillus subtilis, 37.5 µg/mL (≈ 93.8 µM); in the assay with Helminthosporium, 75 µg/mL (≈ 188 µM). The minimal inhibitory concentration (MIC) was found to be 37.5 µg/mL (≈ 93.8 µM) in the assay on Staphylococcus aureus, 75 µg/mL (≈ 188 µM) against Escherichia coli and 37.5 µg/mL (≈ 93.8 µM) in the assay on Candida albicans.
In the case of `CCCCCCCC/C=C/CCCCCCCc1nc2c([nH]1)CCCC2`, the “diameter of the inhibition zone (DIZ)” value in the assay with Salmonella typhimurium came out at 10 mm; with Penicillium sp., 17 mm; in the assay with Aspergillus niger, 13 mm; with Trichoderma viride it was 6 mm; in the assay on Bacillus subtilis it was 19 mm; in the assay with Helminthosporium, 12 mm. In addition, the entries for the “diameter of the inhibition zone (DIZ)” value with Staphylococcus aureus, with Escherichia coli and in the assay on Candida albicans were 16 mm, 17 mm and 18 mm, respectively. Further, the MIC with Salmonella typhimurium was 75 µg/mL (≈ 209 µM); against Penicillium sp., 75 µg/mL (≈ 209 µM); with Aspergillus niger, 37.5 µg/mL (≈ 105 µM); in the assay on Trichoderma viride, 37.5 µg/mL (≈ 105 µM); in the assay on Bacillus subtilis it was 75 µg/mL (≈ 209 µM); in the assay on Helminthosporium, 150 µg/mL (≈ 418 µM). The MIC was determined as 75 µg/mL (≈ 209 µM) with Staphylococcus aureus, 150 µg/mL (≈ 418 µM) against Escherichia coli and 75 µg/mL (≈ 209 µM) in the assay with Candida albicans.
For `CCCCCCCC/C=C\CCCCCCCc1nc2ccccc2[nH]1`, the “diameter of the inhibition zone (DIZ)” value with Salmonella typhimurium amounted to 14 mm; in the assay with Penicillium sp., 18 mm; in the assay on Aspergillus niger it was 16 mm; in the assay on Trichoderma viride, 6 mm; in the assay on Bacillus subtilis, 21 mm; in the assay on Helminthosporium, 12 mm. The “diameter of the inhibition zone (DIZ)” value with Staphylococcus aureus was determined as 18 mm; in the assay on Escherichia coli, 16 mm; with Candida albicans, 19 mm. Besides, the MIC was determined as 75 µg/mL (≈ 212 µM) in the assay with Salmonella typhimurium; 75 µg/mL (≈ 212 µM) in the assay on Penicillium sp.; 150 µg/mL (≈ 423 µM) with Aspergillus niger; 75 µg/mL (≈ 212 µM) against Trichoderma viride; 75 µg/mL (≈ 212 µM) against Bacillus subtilis; 150 µg/mL (≈ 423 µM) against Helminthosporium. In addition, the MIC stood at 150 µg/mL (≈ 423 µM) in the assay on Staphylococcus aureus, 150 µg/mL (≈ 423 µM) against Escherichia coli and 75 µg/mL (≈ 212 µM) against Candida albicans.
